pIC50: −log10 of the molar value. Active and inactive are the calls of the source. The rule behind the calls is not given here.
Experiments:
[1] = Inhibition of cytosolic phospholipase A2alpha by GLU micelle assay
Outline: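 Micellar assay with 7-hydroxycoumarinyl-γ-linolenate (GLU) substrate, presenting inhibitor and substrate to the enzyme in high-lipid micelles. Each run gives the mean of duplicate assays, and values come from at least two runs.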

Blood = assay: Inhibition of TXB2 production in Sprague-Dawley rat whole blood; assay type: functional, tissue-based
Outline: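 Rat whole blood stimulated with calcium ionophore A23187 at 5 µM, with thromboxane B2 measured. Each run gives the mean of triplicate assays, and values come from at least two runs.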

[2] = Plasma clearance in Sprague-Dawley rat at 2 mg/kg, iv; assay type: ADME, organism-based; design: dose 2 mg/kg, route intravenous
MC9 [3] = assay: Inhibition of leukotrienes production in mouse MC9 cells; assay type: functional, cell-based
Outline: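 Murine MC-9 mast cells stimulated through the IgE receptor to release arachidonic acid. Leukotriene production (5-LO pathway) was quantified.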

MC9 [4] = assay: Inhibition of LTB4 production in mouse MC9 cells; assay type: functional, cell-based
Rattus norvegicus [5] = assay: Inhibition of carrageenan-induced paw edema in Sprague-Dawley rat administered 2 hrs before carrageenan challenge at 10 mg/kg, po; conditions: read-out: INH
MC9 [6] = assay: Inhibition of PGF2alpha production in mouse MC9 cells; assay type: functional, cell-based
MC9 [7] = assay: Inhibition of PGF2apha production in arachidonic acid-stimulated mouse MC9 cells; assay type: functional, cell-based
Rattus norvegicus [8] = assay: Reduction in synovitis damage in Freund's adjuvant-induced arthritis Lewis rat model at 5 mg/kg, po for 11 days; assay type: functional, organism-based; design: dose 5 mg/kg
Outline: (§1)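 Arthritis was induced in Lewis rats by intradermal complete Freund's adjuvant at the base of the tail. Oral treatment began on day 8, when mean clinical joint scores were 12, and continued for 11 days. Tarsal joints were taken at necropsy and lesions were scored histologically in blinded fashion.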

Rattus norvegicus [9] = assay: Reduction in cartilage damage in Freund's adjuvant-induced arthritis Lewis rat model at 5 mg/kg, po for 11 days; assay type: functional, organism-based; design: dose 5 mg/kg; outline: as §1
Rattus norvegicus [10] = assay: Inhibition of PGE2 production in carrageenan-stimulated rat air pouch model at 2 mg/kg, ip after 6 hrs; assay type: functional; conditions: route intraperitoneal
Outline: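 Rats given an intraperitoneal dose. Carrageenan was injected into a preformed air pouch, contents were collected 6 h later, and PGE2 was quantified.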

Rattus norvegicus [11] = assay: Inhibition of carrageenan-induced paw edema in Sprague-Dawley rat administered 2 hrs before carrageenan challenge at 25 mg/kg, po; assay type: functional
[12] = Plasma concentration in adjuvant-induced arthritis Lewis rat model at 5 mg/kg, po after 4 hrs; assay type: ADME, organism-based; design: dose 5 mg/kg, route oral
[13] = Plasma concentration in adjuvant-induced arthritis Lewis rat model at 5 mg/kg, po after 16 hrs; assay type: ADME, organism-based; design: dose 5 mg/kg, route oral

SMILES: Cc1ccccc1CS(=O)(=O)NCCc1c(CCCc2ccc(C(=O)O)cc2)c2cc(Cl)ccc2n1C(c1ccccc1)c1ccccc1
- pIC50 [1]: 7.52
- pIC50 (Blood): 7.70
- clearance [2]: 6 mL/min/kg

SMILES: O=C(O)CCc1ccc(Cc2c(CCNS(=O)(=O)Cc3ccccc3)n(C(c3ccccc3)c3ccccc3)c3ccc(Cl)cc23)cc1
- pIC50 [1]: 5.70
- pIC50 (Blood): 6.05

SMILES: O=C(O)c1ccc(CCCc2c(CCNS(=O)(=O)Cc3ccccc3Cl)n(C(c3ccccc3)c3ccccc3)c3ccc(Cl)cc23)cc1
- pIC50 [1]: 7.70
- pIC50 (Blood): 7.52
- clearance [2]: 7 mL/min/kg

SMILES: O=C(O)c1ccc(S(=O)(=O)CCc2c(CCNS(=O)(=O)Cc3ccccc3)n(C(c3ccccc3)c3ccccc3)c3ccc(Cl)cc23)cc1
- pIC50 [1]: 7.70
- pIC50 (Blood): 7.10
- clearance [2]: 54 mL/min/kg

SMILES: O=C(O)c1ccc(OCCc2c(CCNS(=O)(=O)Cc3ccccc3[N+](=O)[O-])n(C(c3ccccc3)c3ccccc3)c3ccc(Cl)cc23)cc1
- pIC50 [1]: 7.07
- pIC50 (Blood): 7.52

SMILES: O=C(O)CCc1ccc(S(=O)(=O)CCc2c(CCNS(=O)(=O)Cc3ccccc3Cl)n(C(c3ccccc3)c3ccccc3)c3ccc(Cl)cc23)cc1
- pIC50 [1]: 8.00
- pIC50 (Blood): 7.70
- clearance [2]: 63 mL/min/kg

SMILES: O=C(O)c1ccc(S(=O)(=O)CCc2c(CCNS(=O)(=O)Cc3ccc(Cl)c(Cl)c3)n(C(c3ccccc3)c3ccccc3)c3ccc(Cl)cc23)cc1
- pIC50 [1]: 7.70
- pIC50 (Blood): 6.82
- clearance [2]: 19 mL/min/kg

SMILES: CC(c1cc2ccccc2s1)N(O)C(N)=O (configuration not stated) [ZILEUTON]
- Activity (MC9 [3]): Active
- pIC50 (MC9 [4]): 6.26

SMILES: N#Cc1cccc(CS(=O)(=O)NCCc2c(CCOc3ccc(C(=O)O)cc3)c3cc(Cl)ccc3n2C(c2ccccc2)c2ccccc2)c1
- pIC50 [1]: 6.52
- pIC50 (Blood): 6.80

SMILES: Cc1cccc(C)c1CS(=O)(=O)NCCc1c(CCOc2ccc(C(=O)O)cc2)c2cc(Cl)ccc2n1C(c1ccccc1)c1ccccc1
- pIC50 [1]: 7.52
- pIC50 (Blood): 7.52
- clearance [2]: 13 mL/min/kg

SMILES: O=C(O)COc1ccc(Cc2c(CCNS(=O)(=O)Cc3ccccc3)n(C(c3ccccc3)c3ccccc3)c3ccc(Cl)cc23)cc1
- pIC50 [1]: 5.15
- pIC50 (Blood): < 5.00

SMILES: CN(CCc1c(CCNS(=O)(=O)Cc2ccccc2)n(C(c2ccccc2)c2ccccc2)c2ccc(Cl)cc12)c1ccc(C(=O)O)cc1
- pIC50 [1]: 5.37
- pIC50 (Blood): 5.74

SMILES: O=C(O)c1ccc(CCCc2c(CCNS(=O)(=O)Cc3c(F)cccc3F)n(C(c3ccccc3)c3ccccc3)c3ccc(Cl)cc23)cc1
- pIC50 [1]: 7.22
- pIC50 (Blood): 6.44

SMILES: COc1ccc2cc([C@H](C)C(=O)O)ccc2c1 [NAPROXEN]
- inhibition in vivo at 10 mg/kg (Rattus norvegicus [5]): 50%
- pIC50 (MC9 [6]): 6.70
- pIC50 (MC9 [7]): 6.48

SMILES: N#Cc1ccc(CS(=O)(=O)NCCc2c(CCOc3ccc(C(=O)O)cc3)c3cc(Cl)ccc3n2C(c2ccccc2)c2ccccc2)cc1
- pIC50 [1]: 6.59
- pIC50 (Blood): 6.82

SMILES: O=C(O)c1ccc(OCCc2c(CCNS(=O)(=O)Cc3ccccn3)n(C(c3ccccc3)c3ccccc3)c3ccc(Cl)cc23)cc1
- pIC50 [1]: 6.40
- pIC50 (Blood): 6.46

SMILES: O=C(O)CCc1ccc(OCCc2c(CCNS(=O)(=O)Cc3ccccc3)n(C(c3ccccc3)c3ccccc3)c3ccc(Cl)cc23)cc1
- pIC50 [1]: 6.72
- pIC50 (Blood): 7.15

SMILES: O=C(O)CCc1ccc(S(=O)(=O)CCc2c(CCNS(=O)(=O)Cc3ccc(Cl)c(Cl)c3)n(C(c3ccccc3)c3ccccc3)c3ccc(Cl)cc23)cc1
- pIC50 [1]: 7.40
- pIC50 (Blood): 7.40
- clearance [2]: 10 mL/min/kg

SMILES: O=C(O)c1ccc(OCCc2c(CCNS(=O)(=O)Cc3ccc([N+](=O)[O-])cc3)n(C(c3ccccc3)c3ccccc3)c3ccc(Cl)cc23)cc1
- pIC50 [1]: 6.80
- pIC50 (Blood): 7.05

SMILES: Cc1cccc(C)c1CS(=O)(=O)NCCc1c(CCS(=O)(=O)c2ccc(C(=O)O)cc2)c2cc(Cl)ccc2n1C(c1ccccc1)c1ccccc1
- pIC50 [1]: 8.40
- pIC50 (Blood): 7.15
- clearance [2]: 25 mL/min/kg

SMILES: O=C(O)CCc1ccc(S(=O)(=O)CCc2c(CCNS(=O)(=O)Cc3ccccc3)n(C(c3ccccc3)c3ccccc3)c3ccc(Cl)cc23)cc1
- pIC50 [1]: 7.52
- pIC50 (Blood): 7.70
- clearance [2]: 150 mL/min/kg

SMILES: O=C(O)c1ccc(OCCc2c(CCNS(=O)(=O)Cc3ccncc3)n(C(c3ccccc3)c3ccccc3)c3ccc(Cl)cc23)cc1
- pIC50 [1]: 6.74
- pIC50 (Blood): 6.47

SMILES: O=C(O)c1ccc(CCCc2c(CCNS(=O)(=O)Cc3ccccc3)n(C(c3ccccc3)c3ccccc3)c3ccc(Cl)cc23)cc1
- pIC50 [1]: 7.15
- pIC50 (Blood): 7.15

SMILES: O=C(O)c1ccc(OCCc2c(CCNS(=O)(=O)Cc3cccnc3)n(C(c3ccccc3)c3ccccc3)c3ccc(Cl)cc23)cc1
- pIC50 [1]: 6.66
- pIC50 (Blood): 6.44

SMILES: O=C(O)c1ccc(S(=O)(=O)CCc2c(CCNS(=O)(=O)Cc3c(F)cccc3F)n(C(c3ccccc3)c3ccccc3)c3ccc(Cl)cc23)cc1
- pIC50 [1]: 7.70
- pIC50 (Blood): 6.82
- clearance [2]: 186 mL/min/kg

SMILES: O=C(O)Cc1nc(CCCc2c(CCNS(=O)(=O)Cc3ccccc3)n(C(c3ccccc3)c3ccccc3)c3ccc(Cl)cc23)no1
- pIC50 [1]: < 4.70

SMILES: O=C(O)c1ccc(S(=O)(=O)CCc2c(CCNS(=O)(=O)Cc3ccccc3Cl)n(C(c3ccccc3)c3ccccc3)c3ccc(Cl)cc23)cc1
- pIC50 [1]: 8.00
- pIC50 (Blood): 7.22

SMILES: O=C(O)c1ccc(OCCc2c(CCNS(=O)(=O)Cc3ccccc3)n(C(c3ccccc3)c3ccccc3)c3ccc(Cl)cc23)cc1
- pIC50 [1]: 6.96

SMILES: N#Cc1ccccc1CS(=O)(=O)NCCc1c(CCOc2ccc(C(=O)O)cc2)c2cc(Cl)ccc2n1C(c1ccccc1)c1ccccc1
- pIC50 [1]: 7.22
- pIC50 (Blood): 7.15

SMILES: O=C(O)c1ccc(NCCc2c(CCNS(=O)(=O)Cc3ccccc3)n(C(c3ccccc3)c3ccccc3)c3ccc(Cl)cc23)cc1
- pIC50 [1]: 6.17
- pIC50 (Blood): 6.40

SMILES: Cc1ccc(-c2cc(C(F)(F)F)nn2-c2ccc(S(N)(=O)=O)cc2)cc1 [CELECOXIB]
- Activity (Rattus norvegicus [8]): Active
- Activity (Rattus norvegicus [9]): Active
- inhibition in vivo at 2 mg/kg (Rattus norvegicus [10]): 90%
- inhibition in vivo at 25 mg/kg (Rattus norvegicus [11]): 37%
- pIC50 (MC9 [6]): 6.40
- pIC50 (MC9 [7]): 6.52
- concentration at 4 h [12]: 1130 ng/mL
- concentration at 16 h [13]: 129 ng/mL

SMILES: O=C(O)c1ccc(OCCc2c(CCNS(=O)(=O)Cc3c(F)cccc3F)n(C(c3ccccc3)c3ccccc3)c3ccc(Cl)cc23)cc1
- pIC50 [1]: 6.74
- pIC50 (Blood): 7.10
- clearance [2]: 32 mL/min/kg

SMILES: O=C(O)CCc1ccc(S(=O)(=O)CCc2c(CCNS(=O)(=O)Cc3c(F)cccc3F)n(C(c3ccccc3)c3ccccc3)c3ccc(Cl)cc23)cc1
- pIC50 [1]: 7.15
- pIC50 (Blood): 7.70

SMILES: O=C(O)c1ccc(Cc2c(CCNS(=O)(=O)Cc3ccccc3)n(C(c3ccccc3)c3ccccc3)c3ccc(Cl)cc23)cc1
- pIC50 [1]: 4.48
- pIC50 (Blood): < 5.00

SMILES: O=C(O)c1ccc(OCCc2c(CCNS(=O)(=O)Cc3ccccc3Cl)n(C(c3ccccc3)c3ccccc3)c3ccc(Cl)cc23)cc1
- pIC50 [1]: 7.30
- pIC50 (Blood): 7.30

SMILES: O=C(O)c1ccc(OCCc2c(CCNS(=O)(=O)Cc3cccc([N+](=O)[O-])c3)n(C(c3ccccc3)c3ccccc3)c3ccc(Cl)cc23)cc1
- pIC50 [1]: 6.96
- pIC50 (Blood): 7.15

SMILES: Cc1ccccc1CS(=O)(=O)NCCc1c(CCOc2ccc(C(=O)O)cc2)c2cc(Cl)ccc2n1C(c1ccccc1)c1ccccc1
- pIC50 [1]: 7.22
- pIC50 (Blood): 7.52

SMILES: O=C(O)c1ccc(OCCc2c(CCNS(=O)(=O)Cc3ccc4ccccc4c3)n(C(c3ccccc3)c3ccccc3)c3ccc(Cl)cc23)cc1
- pIC50 [1]: 6.64
- pIC50 (Blood): 6.85

From ChEMBL document CHEMBL1150415 (J Med Chem, 2008)
